NPY Y1 blocker: antagonists of human neuropeptide Y receptor Y1. 1% of 200,000 active. P25929. HEK293-CNG Y1 cells, membrane potential fluorescence; NPY at EC95, then isoproterenol. inhibition, % at 3.6 µM;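 active = inhibition above the campaign mean inhibition of all tested compounds plus 3 SD, cut at about 20% in these data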;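 note: 0% = DMSO wells given NPY plus isoproterenol and 100% = isoproterenol alone without NPY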
Target sequence (P25929 whole entry, looked up): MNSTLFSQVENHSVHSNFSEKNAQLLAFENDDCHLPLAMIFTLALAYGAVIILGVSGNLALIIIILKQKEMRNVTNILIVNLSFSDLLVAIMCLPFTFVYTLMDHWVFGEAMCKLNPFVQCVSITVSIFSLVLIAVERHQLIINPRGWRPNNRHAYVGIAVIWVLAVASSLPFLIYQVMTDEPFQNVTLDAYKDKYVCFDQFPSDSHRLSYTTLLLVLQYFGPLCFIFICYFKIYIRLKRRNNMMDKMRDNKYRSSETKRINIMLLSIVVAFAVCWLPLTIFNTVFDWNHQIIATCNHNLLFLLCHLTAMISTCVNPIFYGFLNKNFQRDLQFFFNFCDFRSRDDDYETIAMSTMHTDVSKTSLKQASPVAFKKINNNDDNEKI
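Test system – HEK293 Y1/CNG channel cell line · Also added – NPY agonist 25 nM, then isoproterenol 1 µM plus Ro 20-1724 25 µM · Compound dosing – one concentration, 3.6 µM, in 0.4% DMSO · Schedule – compound incubation 1 h at room temperature, readout 45 min post-stimulation · Technique – fluorescence, membrane potential probe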
NPY-Y2 antag: NPY-Y2 (human) receptor antagonism; P49146; NPY-Y2 expressing cells, antagonist mode; inhibition, % at 2.7 µM; 0.99% of 140,000 active; in the data active = inhibition above about 17%;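 note: 0% = vehicle with agonist challenge and 100% = reference antagonist with challenge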
NPY2 pot ag: potentiators or agonists of human neuropeptide Y receptor Y2 | cells expressing NPY-Y2, potentiator/agonist read-out | 0.45% of 220,000 active | P49146 | activation, % at 3.6 µM; in the data active = activation above about 27%;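 note: cells stimulated with NPY near EC25 plus isoproterenol at EC100; 0% = vehicle plus submaximal agonist and 100% = vehicle plus saturating agonist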
NPY-Y1 PAM-ag: human NPY-Y1 potentiation or agonism, primary screen; P25929; activation, % at 3.6 µM; NPY-Y1 expressing cells, potentiator/agonist activation; 0.37% of 220,000 active; AID 1304; in the data active = activation above about 33%, passing the limit was not always enough;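 note: cells stimulated with NPY at EC10 then isoproterenol at EC100; 0% = low agonist plus stimulus and 100% = saturating agonist plus stimulus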
Active calls of the source: *; . = no result given. The list is not random: actives were taken first. Their share in the collection is about 1.8%.

SMILES	NPY Y1 blocker	NPY-Y2 antag	NPY2 pot ag	NPY-Y1 PAM-ag
C(=C\c1ccccc1)/CSc1nnc(-c2ccccc2)n1Cc1ccco1	21.1*	25.5*	-21.2	-32.7
Cc1cc(=O)n2c(n1)NC(Nc1cccc(C)c1C)=NC2c1ccccc1 (stereo unspecified)	.	.	11.6	30.3
CN(c1cccc(NC(=O)c2ccc(C(C)(C)C)cc2)c1)S(C)(=O)=O	3.2	.	5.0	4.9
COC(=O)CSc1nnc(-c2ccc(S(=O)(=O)N3CCCCC3)cc2)o1	-19.8	-0.3	42.3*	63.4*
O=C(NC1CCCC1)C(c1ccsc1)N(Cc1ccccc1)C(=O)Cc1cccs1 (stereo unspecified)	60.2*	33.0*	-21.2	-33.6
Cc1ccc(S(=O)(=O)N(C)CC(=O)Nc2nc3ccccc3s2)cc1	-3.2	3.1	11.6	-25.8
CC1CCC(C(C)C)C(OCC(O)CN2CCOCC2)C1 (stereo unspecified)	-6.5	4.3	76.3*	73.8*
COc1ccc(-n2c(-c3ccc(Br)cc3)c[n+]3c2CCc2ccccc2-3)cc1	58.5*	25.1*	-5.2	-97.8
N#Cc1nc(COc2ccc(F)cc2)oc1N1CCC(Cc2ccccc2)CC1	31.7*	37.4*	5.0	-68.9
CC(CCc1ccccc1)NCC(O)c1ccc(O)c(C(N)=O)c1 (stereo unspecified)	-14.2	0.7	103.2*	116.5*
CC1C(c2ccccc2)N(C)C(c2ccccc2)C(C)C1(O)C#Cc1ccccc1 (stereo unspecified)	13.5	18.2*	-11.7	-34.5
C=CCn1c(SC(C)C(=O)NCc2ccc3c(c2)OCO3)nnc1C1CCCCC1 (stereo unspecified)	27.6*	20.1*	-14.9	-9.8
CN(C)S(=O)(=O)c1cccc(NC(=O)Cc2ccc(Cl)cc2)c1	-6.7	3.7	2.5	6.3
COc1ccc(OCC(O)Cn2c(=N)n(Cc3ccccc3)c3ccccc32)cc1 (stereo unspecified)	32.8*	31.7*	30.4	5.1
COc1ccc(C2Nc3ccccc3C(=O)N2c2ccccc2)cc1CSc1ccccn1 (stereo unspecified)	10.8	8.3	5.2	0.5
Cc1nc2sccn2c(=O)c1CCN1CCC(=C(c2ccccc2)c2ccc(F)cc2)CC1	39.8*	44.2*	-8.2	-92.0
CCCOc1ccc(Cc2c(Cl)nc(SC)nc2N(C)C)cc1	21.9*	25.7*	-14.1	-54.3
CCCSC1=C(C#N)C2(CCCCC2)C(C#N)=C(N)N1	-12.9	.	31.9*	53.5*
CN1CCC=C(C(=O)N2c3ccccc3Sc3ccc(Cl)cc32)C1	.	.	-4.6	15.5
CCN(CC)C(=O)COc1ccc2oc(-c3ccco3)cc(=O)c2c1	3.6	.	-7.8	-2.2
Clc1ccc(CSc2nnc(-c3ccncc3)o2)cc1	8.0	3.3	-1.9	-3.6
C=CCc1ccccc1OCC(O)CNC (stereo unspecified)	-21.0	0.0	101.3*	109.7*
O=C(CSc1nnc(-c2ccccc2)n1-c1ccccc1)c1ccc[nH]1	2.5	4.2	13.7	19.5
N#CC(C#N)=C(Nc1ccc(F)cc1)SCc1cccc(Br)c1	20.0	6.9	6.8	-25.4
CCNC(=O)N1c2ccc(OCC)cc2C(C)=CC1(C)C	-3.6	1.3	5.0	-5.4
SMILES	NPY Y1 blocker	NPY-Y2 antag	NPY2 pot ag	NPY-Y1 PAM-ag
CCOC(=O)C1=C(C)N(C)C(C)=C(C(=O)OCC)C1c1ccc(Cl)cc1	12.6	9.1	-1.1	-28.9
Cc1ccc(C(=O)N2C(CC(=O)Nc3ccc(Cl)cc3)C(=O)NC3CCCCC32)cc1 (stereo unspecified)	-0.9	.	-3.8	2.0
N#CCCN(CCN1CCCC1)S(=O)(=O)c1ccc(-c2ccc([N+](=O)[O-])cc2)cc1	-0.5	.	2.8	17.8
O=S(=O)(N1CCCCC1)n1c(Cc2ccccc2)nc2ccccc21	2.1	2.4	21.5	15.3
Cc1noc(C)c1CSc1nc2ccccc2c(=O)n1-c1ccccc1	23.6*	17.8*	-6.0	-18.9
CCC(C)(C(=O)NC1CCCCC1)N(CC1CCCO1)C(=O)Cc1cccs1 (stereo unspecified)	21.5*	.	4.9	-0.4
CC1CC(C)(C)OC(C[N+]2(C)CCCCC2)O1 (stereo unspecified)	.	.	-3.3	-3.5
O=C(OCCN1C(=O)c2cccc3c(N4CCOCC4)ccc(c23)C1=O)c1ccccc1Cl	57.3*	23.7*	10.1	-39.0
Cc1cccc(OCC(O)Cn2c(=N)n(CCN3CCCCC3)c3ccccc32)c1 (stereo unspecified)	57.1*	83.9*	-40.8	-48.6
N#Cc1c(NCCN)nc(-c2ccccc2)c2c1CCCC2	28.9*	24.2*	-33.3	-37.1
Cc1ccc(S(=O)(=O)N(C)C)cc1NC(=O)Nc1c(-c2ccccc2)noc1C	.	.	-5.0	-2.3
COc1cccc(CN(Cc2ccco2)C(c2ccc(F)cc2)c2nnnn2C(C)(C)C)c1 (stereo unspecified)	31.1*	21.6*	0.6	7.1
CCOc1ccc2nc(NS(=O)(=O)Cc3ccccc3)sc2c1	23.4*	20.1*	-35.7	-34.5
COc1cc(/C=N/Nc2nc3ccccc3s2)cc([N+](=O)[O-])c1O	.	.	-9.1	2.7
CCCCN(CCCC)CP(=O)(c1ccccc1)c1ccccc1	27.5*	26.3*	-8.0	9.4
O=C(O)c1ccc(/C=N/NC(=O)c2cc(-c3ccc4c5c(cccc35)CC4)n[nH]2)cc1	0.1	.	9.5	17.7
COc1ccc(-c2cc(C(=O)NCc3cn(C)nc3C)c3ccccc3n2)cc1OC	2.7	4.5	0.0	6.7
Cc1ccccc1Nc1c(-c2ccc(N3CCOCC3)cc2)nc2ncccn12	-4.3	.	42.7*	56.1*
CC(C)(C)NCC(O)COc1c(F)cc(Br)cc1F (stereo unspecified)	-7.0	0.5	65.9*	51.1*
C/C(=N/O)c1no[n+]([O-])c1/C(C)=N\O	.	.	12.4	-3.0
Cc1nc(N2CCCCC2)sc1C(=O)c1ccc(Cl)c([N+](=O)[O-])c1	-10.8	.	46.7*	47.9*
COc1cccc(/C(=N/O)C2CC2c2ccc(Cl)cc2)c1 (stereo unspecified)	12.5	.	7.6	18.1
COC(=O)[C@@]1(Cc2ccccc2)[C@H]2c3cc(C(=O)N4CCCC4)n(Cc4ccsc4Br)c3C[C@H]2CN1C(=O)c1ccccc1	48.6*	22.7*	0.6	15.7
COC(=O)C(C)Sc1nc2c(c(=O)[nH]c(=O)n2C)n1CCCc1ccccc1 (stereo unspecified)	45.8*	46.2*	-11.9	-46.9
CCOc1cc(NC(=S)NCCCN2CCOCC2)c(OCC)cc1NC(=O)C1CCCCC1	0.2	.	3.8	-5.8
SMILES	NPY Y1 blocker	NPY-Y2 antag	NPY2 pot ag	NPY-Y1 PAM-ag
CCCN(CCC)Cc1cc(=O)oc2cc3c(cc12)CCC3	.	.	-21.9	-38.9
CCC1NC(=S)NC(C)=C1C(=O)c1ccccc1 (stereo unspecified)	-0.1	.	3.9	3.6
COc1ccc(-c2cc(C(F)(F)F)nc(SCC(=O)Nc3cc(C)on3)n2)cc1OC	6.7	22.4*	8.6	-2.5
Nc1nc(Nc2ccccc2Cl)cc(=O)[nH]1	.	.	-6.8	-3.0
Cc1cc(OCC(O)CNC(C)(C)C)ccc1Cl (stereo unspecified)	-14.3	.	102.3*	109.7*
CCOc1cc(C)cc2oc(=O)cc(-c3ccccc3)c12	13.9	15.1	-14.8	-1.2

Assay outcomes from PubChem.
